Screens as filed in PubChem.
Compounds with a hit are over-represented: about 5.1% of the library has one in this group of screens.
APP 5'UTR act: activators of APP 5'UTR luciferase reporter, primary screen, SH-SY5Y cells; 1% of 190,000 active; AID 1276, 2008; SH-SY5Y APP 5'UTR luciferase reporter, luminescence; zero percent = DMSO vehicle wells; activation, % at 2 µM;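 active = activation above a set limit, based on mean plus 3 SD of controls, cut at about 140% in these data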
STAT1 inh: STAT1 signaling inhibitors, primary screen, cell-based, HTS, luciferase reporter | NIH 3T3 STAT1-luciferase reporter, IFN-gamma, luminescence | inhibition, % at 5.5 µM | 0.35% of 200,000 active | AID 920, 2007;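 active = inhibition above a set limit, the mean inhibition across all tested compounds plus 3 SD, cut at about 34% in these data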;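 also: 0% = IFN-gamma with DMSO and 100% = IFN-gamma with 300 µM nifuroxazide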
STAT3 activator: IL-6 driven STAT3 reporter potentiators, primary screen, U3A cells, luciferase, luminescence, MLSCN library. IL-6 STAT3-luciferase reporter; 100% = signal with IL-6 EC80 alone. activation (% of control), % at 5.6 µM. 0.91% of 190,000 active. AID 871, 2007;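 active = activation above the screen-wide mean of compound activation plus 3 SD, cut at about 130% in these data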;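 also: 0% = background luminescence of wells with medium and substrate only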
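Assay system – human STAT1-deficient U3A cells with stable STAT3-luciferase reporter · Also added – IL-6 (33 ng/mL) · Schedule – compound 1 h, then IL-6 6 h at 37 °C · Technique – reporter luminescence signal · Evaluation – % activation versus median of IL-6-stimulated wells · Benchmarks – IL-6-only wells as 100% reference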
STAT1 activator: STAT1 signaling activators, primary screen, cell-based, HTS, luciferase reporter; activation (% of control), % at 5.5 µM; 2.6% of 200,000 active; NIH 3T3 STAT1-luciferase reporter, IFN-gamma, luminescence; 100% = IFN-gamma alone, no compound;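 active = activation above the screen-wide mean activation plus 3 SD, cut at about 130% in these data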;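 also: raw ratio to IFN-gamma control signal so 100% means no change and 0% no light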
STAT3 inh: IL-6 driven STAT3 reporter inhibitors, primary screen, U3A cells, luciferase, luminescence, MLSCN library. IL-6 STAT3-luciferase reporter; host cell line lacks STAT1. inhibition, % at 5.5 µM. 0.89% of 190,000 active. AID 862, 2007;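 active = inhibition above the mean inhibition across all screened compounds plus 3 SD, cut at about 44% in these data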;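 also: 0% = DMSO only wells and 100% = 100 µM nifuroxazide control wells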
NF-kB expr up: activators of NF-kB expression in neurons, primary screen, cell-based, HTS | AID 1239, 2008 | fold change at 12.5 µM | 1.6% of 190,000 active | human neuronal cells, NF-kB reporter expression; active compounds read high; in the data active = fold change above about 3.3
Starred values were filed as active, the others as inactive; . = not tested or not shown.

SMILES | APP 5'UTR act | STAT1 inh | STAT3 activator | STAT1 activator | STAT3 inh | NF-kB expr up
COc1ccc(-n2c(C)cc(-c3cn4cccc(C)c4n3)c2C)cc1 | 17 | -2 | 103 | 100 | 7 | 0.98
CN(C)S(=O)(=O)c1cccc(-c2cn3cc(Cl)ccc3n2)c1 | 22 | -13 | 98 | 112 | -1 | 1.5
Cc1ccc(OC(=O)COc2ccccc2C)c(-n2nc3ccccc3n2)c1 | 91 | -24 | 95 | 117 | 8 | 3.8*
COc1ccc2cc(CN(CC3COCCO3)S(=O)(=O)c3ccc(Cl)cc3)c(=O)[nH]c2c1 (stereo unspecified) | -1 | -1 | 97 | 101 | 5 | 1.1
COc1ccc(C(=O)COC(=O)c2cccnc2Cl)c(OC)c1 | 50 | -47 | 102 | 141* | 1 | 1.8
COc1cccc2cc(C(N)=O)oc12 | -32 | -14 | 100 | 111 | 11 | 1.2
O=C(O)c1cccc(N/N=C/C2=C(Cl)c3cc(Cl)ccc3SC2)c1 | 195* | -28 | 87 | 126 | 20 | 5.2*
CCc1ccc(NC(=O)c2noc3c2CCC3)cc1 | 144* | -5 | 108 | 104 | -2 | 3.4*
CC(=O)Nc1ccc(S(=O)(=O)N2CCN(Cc3cccc([N+](=O)[O-])c3)CC2)cc1 | 12 | 3 | 92 | 94 | 14 | 1.1
Oc1ccc(Nc2nc(N3CCCC3)c3ccccc3n2)cc1 | -8 | -16 | 99 | 115 | 6 | 0.47
Cc1occc1C(=O)NNC(=O)c1ccccc1C(=O)O | 181* | -51 | 110 | 146* | -7 | 1.4
COc1ccc(-n2c(-c3ccccc3)nnc2-c2ccc(Cl)cc2)cc1 | 14 | 2 | 108 | 98 | -2 | 1.1
CCC1(C)OC(=O)NN(c2ccc(C)cc2)C1(C)O (stereo unspecified) | -11 | 10 | 91 | 91 | 13 | 1.3
COc1cccc(NC(=O)Nc2ccc3nsnc3c2)c1 | . | -35 | 94 | 131* | 12 | 1.8
CC(=O)c1ccc(NC(=O)CSc2nnc(Cn3cnc4ccccc43)o2)cc1 | -12 | 10 | 101 | 91 | 7 | 1.2
CCOC(=O)c1c(C)nc2sc3c(=O)n(-c4ccc(C(C)=O)cc4)cnc3c2c1-c1ccc(OC)cc1 | 7 | 4 | 101 | 97 | 4 | 0.57
N/C(=N\OC(=O)COc1cc(Cl)c(Cl)cc1Cl)c1ccncc1 | 84 | -36 | 97 | 131* | 11 | 2.1
Nc1ccc(CCc2nc3ccccc3o2)cc1 | 163* | -42 | 89 | 138* | 16 | 3
Cc1sc2ncnc(N3CCCCC3)c2c1C | . | 12 | 94 | 89 | 13 | 0.73
O=C(NCCc1ccccc1)c1ccccc1F | 110 | -10 | 73 | 108 | 36 | 3.3*
COc1cccc(-c2noc(-c3ccc4c(c3)OCO4)n2)c1 | 159* | 41* | 42 | 62 | 72* | 5.7*
Fc1ccc2nc3[nH]c4ccccc4c3nc2c1 | 157* | -125 | 135* | 214* | -34 | 4.4*
Nc1ccccc1N=Cc1ccc(-c2cccc(Cl)c2)o1 | 91 | -42 | 107 | 140* | -2 | 1.6
CC1CN/C(=C\C(=O)c2ccccc2)C(=O)N1 (stereo unspecified) | 52 | -42 | 97 | 138* | 7 | 2.9
COc1cc(/C=N/NS(=O)(=O)c2ccc(C)cc2)ccc1OCc1cccc(C(=O)O)c1 | -31 | 72* | 61 | 32 | 47* | 2.3
SMILES | APP 5'UTR act | STAT1 inh | STAT3 activator | STAT1 activator | STAT3 inh | NF-kB expr up
C=C(C)COc1ccc2c(C)c(CC(=O)OC)c(=O)oc2c1C | 59 | -16 | 103 | 115 | -3 | 3.1
CCOC(=O)c1c(NC(=O)c2ccc(N3C(=O)[C@@H]4[C@H](C3=O)[C@H]3C=C[C@@H]4C3)cc2)sc2c1CCCC2 | -14 | 6 | 103 | 95 | 0 | 0.51
CN(C)c1ccc(C2CC(=O)OC3=C2C(=O)CC(C)(C)C3)cc1 (stereo unspecified) | 6 | 2 | 95 | 98 | 8 | 1.4
CC12CCC(C/C1=N/NC(=O)Nc1ccccc1)C2(C)C (stereo unspecified) | 12 | -4 | 104 | 103 | -4 | 1.5
O=C(CCC(=O)c1cccs1)c1cccs1 | 131 | -33 | 88 | 130* | 18 | 5.2*
Cc1ccc(C(=O)N2CCN(c3ncnc4c(-c5ccccc5)nsc34)CC2)cc1 | 0 | -2 | 106 | 100 | -5 | 0.98
CC(=O)Nc1ccccc1C(=O)C(=O)Nc1ccc(C)c(C)c1 | 81 | -32 | 86 | 128 | 16 | 1.2
